Test results from ChEMBL document CHEMBL1955837 (J Med Chem, 2012).
pIC50: −log10 of the molar value. Activity calls are given as the source filed them. The calls are words filed in the database; no cut-off is given here.

How the values were obtained:
[1] = target: Voltage-gated inwardly rectifying potassium channel KCNH2 (Homo sapiens, UniProt Q12809); assay: Inhibition of human Erg expressed in HEK293 cells by patch clamp assay
[2] = Cardiotoxicity in human arteries assessed as inhibition of acetylcholine-mediated vasorelaxation at 100 uM pretreated with U46619 prior to Ach challenge measured after 50 mins in presence of L-arginine; type: toxicity, tissue-based, Artery
[3] = Cardiotoxicity in human arteries assessed as inhibition of acetylcholine-mediated vasorelaxation at 100 uM pretreated with U46619 prior to Ach challenge measured after 50 mins; type: toxicity, tissue-based, Artery
Procedure, shortened: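 Human resistance artery rings (~2 mm) were wire-mounted in a myograph in Krebs-bicarbonate PSS gassed with 95% O2/5% CO2 at 37 °C, and isometric tension was recorded. After ≥30 min equilibration, rings received three KPSS (62.5 mM) challenges. Endothelial integrity was checked with U46619 (1 × 10⁻⁷ M) then ACh. Compound was added for 50 min without L-arginine, then rings were submaximally precontracted with U46619 before cumulative ACh (1 × 10⁻¹⁰ to 1 × 10⁻⁵ M).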

[4] = target: Nitric oxide sythases; iNOS & nNOS (Homo sapiens) (UniProt P29475+P35228); assay: Selectivity ratio of IC50 for human recombinant iNOS to IC50 for human recombinant nNOS
Homo sapiens = species: Homo sapiens; assay: Selectivity ratio of IC50 for human recombinant eNOS to IC50 for human recombinant nNOS
[5] = target: Nitric oxide synthase, inducible (Homo sapiens, UniProt P35228); assay: Inhibition of human recombinant iNOS expressed in baculovirus infected insect Sf9 cells assessed as conversion of [3H]L-arginine to [3H]L-citrulline incubated for 15 mins prior to substrate addition measured after 45 mins by liquid scintillation counting
Nitric oxide synthase 1 [6] = target: Nitric oxide synthase 1 (Homo sapiens, UniProt P29475); assay: Inhibition of human recombinant nNOS expressed in baculovirus infected insect Sf9 cells assessed as conversion of [3H]L-arginine to [3H]L-citrulline incubated for 15 mins prior to substrate addition measured after 45 mins by liquid scintillation counting
Nitric oxide synthase 3 [7] = target: T1, Nitric oxide synthase 3 (Homo sapiens, UniProt P29474); assay: Inhibition of human recombinant eNOS expressed in baculovirus infected insect Sf9 cells assessed as conversion of [3H]L-arginine to [3H]L-citrulline incubated for 15 mins prior to substrate addition measured after 45 mins by liquid scintillation counting
T1 sequence (P29474 whole entry): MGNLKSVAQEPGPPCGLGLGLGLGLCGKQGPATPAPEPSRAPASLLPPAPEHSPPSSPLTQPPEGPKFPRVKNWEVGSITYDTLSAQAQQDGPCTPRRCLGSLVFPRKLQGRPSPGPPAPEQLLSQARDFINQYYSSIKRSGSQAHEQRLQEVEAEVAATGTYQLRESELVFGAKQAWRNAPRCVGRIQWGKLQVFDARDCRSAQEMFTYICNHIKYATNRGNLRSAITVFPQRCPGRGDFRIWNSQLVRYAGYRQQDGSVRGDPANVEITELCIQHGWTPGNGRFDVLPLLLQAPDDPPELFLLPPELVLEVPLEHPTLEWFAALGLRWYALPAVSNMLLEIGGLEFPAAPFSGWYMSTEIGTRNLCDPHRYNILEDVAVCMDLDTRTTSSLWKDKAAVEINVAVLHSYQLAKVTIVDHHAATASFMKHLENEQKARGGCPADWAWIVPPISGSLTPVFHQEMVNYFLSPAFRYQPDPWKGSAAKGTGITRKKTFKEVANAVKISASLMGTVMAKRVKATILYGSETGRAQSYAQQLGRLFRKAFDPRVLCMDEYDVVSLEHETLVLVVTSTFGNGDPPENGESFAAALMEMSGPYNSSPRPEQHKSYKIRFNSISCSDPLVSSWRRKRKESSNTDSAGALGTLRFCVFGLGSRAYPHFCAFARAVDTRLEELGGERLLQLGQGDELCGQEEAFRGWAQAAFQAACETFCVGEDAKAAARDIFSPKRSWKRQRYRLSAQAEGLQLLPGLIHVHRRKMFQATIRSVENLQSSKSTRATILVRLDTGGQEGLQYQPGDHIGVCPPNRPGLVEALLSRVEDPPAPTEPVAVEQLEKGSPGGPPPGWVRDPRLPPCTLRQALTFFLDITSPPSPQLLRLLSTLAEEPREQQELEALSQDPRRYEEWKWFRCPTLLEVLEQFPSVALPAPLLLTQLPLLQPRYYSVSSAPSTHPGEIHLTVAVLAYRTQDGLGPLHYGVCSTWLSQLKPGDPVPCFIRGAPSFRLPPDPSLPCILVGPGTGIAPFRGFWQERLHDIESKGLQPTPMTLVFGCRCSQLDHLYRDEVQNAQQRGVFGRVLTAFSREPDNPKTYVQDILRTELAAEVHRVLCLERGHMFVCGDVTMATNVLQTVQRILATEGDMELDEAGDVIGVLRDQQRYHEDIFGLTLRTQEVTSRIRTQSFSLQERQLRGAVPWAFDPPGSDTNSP

[8] = target: Kappa-type opioid receptor (Rattus norvegicus) (UniProt P34975); assay: Displacement of [3H]U 69593 from rat recombinant kappa opioid receptor expressed in CHO cells at 10 uM after 60 mins; type: cell-based
Procedure, shortened: (§1)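 Single-concentration (10 μM) radioligand binding screen. Specific binding = total minus nonspecific binding, with nonspecific binding taken in excess unlabeled ligand. Results were given as percent inhibition of control specific binding.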

[9] = target: Muscarinic acetylcholine receptor M5 (Homo sapiens) (UniProt P08912); assay: Displacement of [3H]4-DAMP from human recombinant muscarinic M5 receptor expressed in CHO cells at 10 uM after 60 mins; type: cell-based; procedure, shortened: as §1
Rattus norvegicus [10] = assay: Analgesic activity in rat Chung model of neuropathic pain assessed as partial reversal of thermal hyperalgesia at 30 mg/kg, ip measured after 30 mins; conditions: route intraperitoneal
[11] = target: 5-hydroxytryptamine receptor 5A (Homo sapiens) (UniProt P47898); assay: Displacement of [3H]LSD from human recombinant 5-HT5a receptor expressed in HEK293 cells at 10 uM after 120 mins; type: cell-based; procedure, shortened: as §1
[12] = target: T2, Sodium-dependent noradrenaline transporter (Homo sapiens, UniProt P23975); assay: Displacement of [3H]nisoxetine from human recombinant norepinephrine transporter expressed in CHO cells at 10 uM after 120 mins; type: cell-based; procedure, shortened: as §1
[13] = target: Nitric oxide synthase, inducible (Rattus norvegicus, UniProt Q06518); assay: Inhibition of rat recombinant iNOS expressed in baculovirus infected insect Sf9 cells assessed as conversion of [3H]L-arginine to [3H]L-citrulline incubated for 15 mins prior to substrate addition measured after 45 mins by liquid scintillation counting
Nitric oxide synthase 3 [14] = target: Nitric oxide synthase 3 (Rattus norvegicus, UniProt Q62600); assay: Inhibition of rat recombinant eNOS expressed in baculovirus infected insect Sf9 cells assessed as conversion of [3H]L-arginine to [3H]L-citrulline incubated for 15 mins prior to substrate addition measured after 45 mins by liquid scintillation counting
[15] = target: Mu-type opioid receptor (Homo sapiens) (UniProt P35372); assay: Displacement of [3H]DAMGO from human recombinant mu opioid receptor expressed in HEK 293 cells at 10 uM after 120 mins; type: cell-based; conditions: HEK293; procedure, shortened: as §1
[16] = target: Muscarinic acetylcholine receptor M2 (Homo sapiens) (UniProt P08172); assay: Displacement of [3H]AF-DX 384 from human recombinant muscarinic M2 receptor expressed in CHO cells at 10 uM after 60 mins; type: cell-based; procedure, shortened: as §1
Nitric oxide synthase 1 [17] = target: Nitric oxide synthase 1 (Rattus norvegicus, UniProt P29476); assay: Inhibition of rat recombinant nNOS expressed in baculovirus infected insect Sf9 cells assessed as conversion of [3H]L-arginine to [3H]L-citrulline incubated for 15 mins prior to substrate addition measured after 45 mins by liquid scintillation counting
[18] = target: Muscarinic acetylcholine receptor M3 (Homo sapiens) (UniProt P20309); assay: Displacement of [3H]4-DAMP from human recombinant muscarinic M3 receptor expressed in CHO cells at 10 uM after 60 mins; type: cell-based; procedure, shortened: as §1
Rattus norvegicus [19] = species: Rattus norvegicus; assay: Displacement of [3H]DTG from rat cerebral cortex sigma receptor at 10 uM after 120 mins; type: tissue-based; procedure, shortened: as §1
[20] = target: T2, Sodium-dependent noradrenaline transporter; assay: Displacement of [3H]nisoxetine from human recombinant norepinephrine transporter expressed in CHO cells after 120 mins; type: cell-based
[21] = target: Adrenergic receptor alpha-2 (Rattus norvegicus) (UniProt P22086+P19328+P22909); assay: Displacement of [3H]RX 821002 from rat cerebral cortex alpha2 adrenergic receptor at 10 uM after 60 mins; type: tissue-based; procedure, shortened: as §1
Rattus norvegicus [22] = assay: Analgesic activity in rat Chung model of neuropathic pain assessed as partial reversal of thermal hyperalgesia at 30 mg/kg, ip; type: functional, organism-based; design: dose 30 mg/kg
Procedure, shortened: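 Rats anesthetized with halothane; L5 and L6 spinal nerves exposed, isolated and tightly ligated with 4-0 silk suture distal to the DRG. After surgical recovery, hyperalgesia was read as paw withdrawal latency to radiant heat applied to the paw after intraperitoneal dosing.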

[23] = target: Muscarinic acetylcholine receptor M1 (Homo sapiens) (UniProt P11229); assay: Displacement of [3H]pirenzepine from human recombinant muscarinic M1 receptor expressed in CHO cells at 10 uM after 60 mins; type: cell-based; procedure, shortened: as §1
[24] = target: 5-hydroxytryptamine receptor 1B (Rattus norvegicus) (UniProt P28564); assay: Displacement of [125I]CYP from rat cerebral cortex 5HT1B receptor at 10 uM after 120 mins in the presence of (-)propranolol; type: tissue-based; procedure, shortened: as §1
[25] = target: Muscarinic acetylcholine receptor M4 (Homo sapiens) (UniProt P08173); assay: Displacement of [3H]4-DAMP from human recombinant muscarinic M4 receptor expressed in CHO cells at 10 uM after 60 mins; type: cell-based; procedure, shortened: as §1

Chain of Nitric oxide synthase 1 (Homo sapiens, UniProt P29475) (P29475 whole entry): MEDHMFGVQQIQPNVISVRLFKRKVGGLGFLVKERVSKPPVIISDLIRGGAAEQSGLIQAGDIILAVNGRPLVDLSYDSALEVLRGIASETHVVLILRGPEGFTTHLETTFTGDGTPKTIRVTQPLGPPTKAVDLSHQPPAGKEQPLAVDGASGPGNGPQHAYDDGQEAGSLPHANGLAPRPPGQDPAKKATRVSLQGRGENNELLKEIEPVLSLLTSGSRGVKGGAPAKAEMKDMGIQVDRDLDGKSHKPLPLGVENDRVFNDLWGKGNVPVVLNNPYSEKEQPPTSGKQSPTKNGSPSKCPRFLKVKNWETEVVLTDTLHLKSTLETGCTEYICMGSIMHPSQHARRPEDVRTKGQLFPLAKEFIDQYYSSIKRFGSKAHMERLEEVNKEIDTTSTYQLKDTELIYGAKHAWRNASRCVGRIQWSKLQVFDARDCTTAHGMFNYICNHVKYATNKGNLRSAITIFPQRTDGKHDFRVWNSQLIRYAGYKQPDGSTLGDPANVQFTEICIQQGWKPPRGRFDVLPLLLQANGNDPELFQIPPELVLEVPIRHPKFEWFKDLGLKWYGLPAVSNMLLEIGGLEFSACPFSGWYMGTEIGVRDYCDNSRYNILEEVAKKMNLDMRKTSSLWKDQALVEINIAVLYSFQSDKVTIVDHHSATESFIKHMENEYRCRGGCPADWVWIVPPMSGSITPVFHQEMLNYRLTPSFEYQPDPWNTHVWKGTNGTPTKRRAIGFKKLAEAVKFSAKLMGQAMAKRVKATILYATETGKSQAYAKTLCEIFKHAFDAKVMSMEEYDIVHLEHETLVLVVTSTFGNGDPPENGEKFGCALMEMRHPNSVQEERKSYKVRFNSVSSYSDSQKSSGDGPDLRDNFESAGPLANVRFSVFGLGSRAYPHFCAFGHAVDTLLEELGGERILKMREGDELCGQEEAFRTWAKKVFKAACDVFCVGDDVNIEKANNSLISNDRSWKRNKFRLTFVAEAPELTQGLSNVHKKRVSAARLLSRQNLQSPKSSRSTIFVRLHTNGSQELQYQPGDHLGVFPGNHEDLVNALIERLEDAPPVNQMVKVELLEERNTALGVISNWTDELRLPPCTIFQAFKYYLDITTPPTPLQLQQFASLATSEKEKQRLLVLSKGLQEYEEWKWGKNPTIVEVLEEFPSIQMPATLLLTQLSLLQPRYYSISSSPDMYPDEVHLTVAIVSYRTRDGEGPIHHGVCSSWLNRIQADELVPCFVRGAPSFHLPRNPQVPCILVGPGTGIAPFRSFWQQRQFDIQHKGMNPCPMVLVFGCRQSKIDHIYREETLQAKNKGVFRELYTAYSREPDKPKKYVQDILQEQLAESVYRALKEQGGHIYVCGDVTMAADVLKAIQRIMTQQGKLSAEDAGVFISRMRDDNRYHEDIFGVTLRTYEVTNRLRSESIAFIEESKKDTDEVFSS
Chain of Nitric oxide sythases; iNOS & nNOS (Homo sapiens) (P29475 whole entry, looked up): as the sequence (P29475 whole entry) above
Chain of Nitric oxide sythases; iNOS & nNOS (Homo sapiens) (P35228 whole entry, looked up): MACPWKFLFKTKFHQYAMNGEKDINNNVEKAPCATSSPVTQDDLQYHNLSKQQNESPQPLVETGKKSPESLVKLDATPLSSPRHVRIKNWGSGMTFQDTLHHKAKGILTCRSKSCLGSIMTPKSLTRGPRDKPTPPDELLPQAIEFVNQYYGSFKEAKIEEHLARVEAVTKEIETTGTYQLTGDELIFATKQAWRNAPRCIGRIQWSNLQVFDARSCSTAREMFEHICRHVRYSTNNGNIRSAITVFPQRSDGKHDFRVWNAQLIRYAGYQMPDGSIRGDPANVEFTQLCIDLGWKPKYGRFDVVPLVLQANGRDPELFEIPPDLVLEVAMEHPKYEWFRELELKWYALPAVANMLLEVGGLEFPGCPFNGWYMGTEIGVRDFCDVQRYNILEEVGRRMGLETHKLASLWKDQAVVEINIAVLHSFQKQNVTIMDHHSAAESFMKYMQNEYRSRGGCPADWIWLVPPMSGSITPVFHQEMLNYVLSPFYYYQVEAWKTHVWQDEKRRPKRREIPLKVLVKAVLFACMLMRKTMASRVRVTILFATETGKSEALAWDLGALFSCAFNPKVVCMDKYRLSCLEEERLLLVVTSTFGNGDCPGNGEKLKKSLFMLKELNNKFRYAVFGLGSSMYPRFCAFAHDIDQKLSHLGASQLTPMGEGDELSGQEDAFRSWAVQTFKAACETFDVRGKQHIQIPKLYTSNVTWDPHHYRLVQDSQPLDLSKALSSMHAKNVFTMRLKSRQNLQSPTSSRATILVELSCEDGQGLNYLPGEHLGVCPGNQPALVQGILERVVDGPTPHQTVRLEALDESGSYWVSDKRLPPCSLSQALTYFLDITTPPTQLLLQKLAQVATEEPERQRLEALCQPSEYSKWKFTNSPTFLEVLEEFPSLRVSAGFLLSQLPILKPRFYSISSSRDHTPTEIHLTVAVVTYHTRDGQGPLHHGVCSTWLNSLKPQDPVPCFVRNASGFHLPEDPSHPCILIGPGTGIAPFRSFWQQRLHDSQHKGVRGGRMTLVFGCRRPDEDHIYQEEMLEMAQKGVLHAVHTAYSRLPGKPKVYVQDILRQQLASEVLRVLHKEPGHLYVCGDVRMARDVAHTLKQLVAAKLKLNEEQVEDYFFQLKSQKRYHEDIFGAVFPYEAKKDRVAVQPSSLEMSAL
Chain of Nitric oxide synthase, inducible (Homo sapiens, UniProt P35228) (P35228 whole entry): as the sequence (P35228 whole entry, looked up) above
T2 sequence (P23975 whole entry): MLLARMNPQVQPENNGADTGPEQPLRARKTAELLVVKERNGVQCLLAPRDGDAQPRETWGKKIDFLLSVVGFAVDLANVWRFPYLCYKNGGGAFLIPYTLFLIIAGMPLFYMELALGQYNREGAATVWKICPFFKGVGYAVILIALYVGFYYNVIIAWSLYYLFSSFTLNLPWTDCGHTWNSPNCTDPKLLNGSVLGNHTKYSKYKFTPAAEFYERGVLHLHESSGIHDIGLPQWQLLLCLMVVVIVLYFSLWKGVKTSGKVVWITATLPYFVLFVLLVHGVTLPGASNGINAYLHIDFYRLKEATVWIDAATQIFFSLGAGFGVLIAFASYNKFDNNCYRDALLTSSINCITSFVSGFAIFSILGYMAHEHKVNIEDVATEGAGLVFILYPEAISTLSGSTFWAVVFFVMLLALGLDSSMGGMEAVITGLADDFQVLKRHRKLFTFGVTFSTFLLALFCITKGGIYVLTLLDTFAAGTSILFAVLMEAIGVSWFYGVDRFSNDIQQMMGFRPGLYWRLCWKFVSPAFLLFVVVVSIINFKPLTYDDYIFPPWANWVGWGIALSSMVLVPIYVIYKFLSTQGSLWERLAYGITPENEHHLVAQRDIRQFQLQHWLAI
Chain of Muscarinic acetylcholine receptor M5 (Homo sapiens) (P08912 whole entry): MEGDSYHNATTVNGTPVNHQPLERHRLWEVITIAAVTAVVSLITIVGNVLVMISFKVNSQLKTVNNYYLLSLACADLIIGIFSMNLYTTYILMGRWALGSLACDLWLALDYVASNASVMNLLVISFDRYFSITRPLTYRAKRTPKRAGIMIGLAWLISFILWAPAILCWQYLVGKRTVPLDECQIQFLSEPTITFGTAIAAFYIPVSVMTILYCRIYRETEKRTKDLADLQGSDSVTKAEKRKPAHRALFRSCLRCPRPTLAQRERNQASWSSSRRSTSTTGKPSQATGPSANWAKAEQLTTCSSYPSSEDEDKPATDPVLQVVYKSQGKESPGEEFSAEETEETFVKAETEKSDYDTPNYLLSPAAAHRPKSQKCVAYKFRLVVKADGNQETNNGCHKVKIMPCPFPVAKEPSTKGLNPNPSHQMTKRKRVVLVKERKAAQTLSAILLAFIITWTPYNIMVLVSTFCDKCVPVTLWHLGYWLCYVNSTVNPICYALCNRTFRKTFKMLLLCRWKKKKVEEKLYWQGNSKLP
Chain of 5-hydroxytryptamine receptor 5A (Homo sapiens) (P47898 whole entry): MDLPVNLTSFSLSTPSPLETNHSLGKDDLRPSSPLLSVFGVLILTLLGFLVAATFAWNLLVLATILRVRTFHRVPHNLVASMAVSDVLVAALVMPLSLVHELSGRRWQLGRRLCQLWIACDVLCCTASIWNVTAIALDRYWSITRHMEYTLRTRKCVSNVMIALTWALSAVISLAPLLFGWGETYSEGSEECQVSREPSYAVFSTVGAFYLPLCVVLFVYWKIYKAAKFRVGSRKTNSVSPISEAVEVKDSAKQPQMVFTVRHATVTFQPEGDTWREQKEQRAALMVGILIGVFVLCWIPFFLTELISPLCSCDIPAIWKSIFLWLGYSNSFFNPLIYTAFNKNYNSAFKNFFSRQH
Chain of Kappa-type opioid receptor (Rattus norvegicus) (P34975 whole entry): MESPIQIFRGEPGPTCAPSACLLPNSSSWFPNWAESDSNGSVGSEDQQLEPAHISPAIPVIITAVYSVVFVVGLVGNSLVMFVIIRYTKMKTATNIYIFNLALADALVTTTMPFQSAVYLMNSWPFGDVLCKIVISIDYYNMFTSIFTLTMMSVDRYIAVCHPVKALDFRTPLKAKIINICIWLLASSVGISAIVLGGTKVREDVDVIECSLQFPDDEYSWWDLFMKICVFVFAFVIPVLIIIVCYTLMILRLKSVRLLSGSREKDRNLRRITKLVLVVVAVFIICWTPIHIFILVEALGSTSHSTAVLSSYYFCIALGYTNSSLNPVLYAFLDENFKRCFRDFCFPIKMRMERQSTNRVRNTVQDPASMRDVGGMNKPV
Chain of Mu-type opioid receptor (Homo sapiens) (P35372 whole entry): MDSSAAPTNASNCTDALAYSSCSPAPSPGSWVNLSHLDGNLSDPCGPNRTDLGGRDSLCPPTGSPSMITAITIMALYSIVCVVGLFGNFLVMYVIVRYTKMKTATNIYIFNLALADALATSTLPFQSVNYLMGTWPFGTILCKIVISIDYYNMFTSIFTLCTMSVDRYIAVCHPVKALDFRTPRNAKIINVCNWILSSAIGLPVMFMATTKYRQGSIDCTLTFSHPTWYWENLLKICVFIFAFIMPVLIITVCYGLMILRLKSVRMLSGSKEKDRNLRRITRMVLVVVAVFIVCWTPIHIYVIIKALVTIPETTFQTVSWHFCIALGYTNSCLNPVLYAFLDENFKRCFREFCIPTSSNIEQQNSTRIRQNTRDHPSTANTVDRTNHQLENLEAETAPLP

SMILES | Ratio IC50 [4] | Ratio IC50 (Homo sapiens) | pIC50 [5] | pIC50 (Nitric oxide synthase 1 [6]) | pIC50 (Nitric oxide synthase 3 [7]) | further results
CN1CCC[C@H]1CCN1CCCc2cc(NC(=N)c3cccs3)ccc21 | – | – | – | – | – | pIC50 [1]: 5.33; Activity [2]: Active; Activity [3]: Active
N=C(Nc1ccc2c(c1)N(CCN1CC[C@@H](O)C1)CC2)c1cccs1 | 62 | 71 | – | – | – | –
NC(=Nc1ccc2c(c1)N(CCN1CC[C@@H](O)C1)CC2)c1cccs1 | – | – | 5.17 | 6.96 | 5.15 | –
N=C(Nc1ccc2c(c1)N(C1CCOCC1)CC2)c1cccs1 | – | 26 | – | – | – | –
CN[C@H]1CC[C@@H](N2CCc3ccc(NC(=N)c4cccs4)cc32)CC1 | – | – | 4.08 | 6.43 | 3.71 | inhibition [8]: 69%; inhibition [9]: 90%; MPE (Rattus norvegicus [10]): 66%; inhibition [11]: 59%; inhibition [12]: 86%; pIC50 [13]: 5.63; pIC50 (Nitric oxide synthase 3 [14]): 5.38; inhibition [15]: 52%; Activity [2]: Not Active; inhibition [16]: 80%; pIC50 (Nitric oxide synthase 1 [17]): 5.71; Activity [3]: Not Active; inhibition [18]: 85%; inhibition (Rattus norvegicus [19]): 72%; pIC50 [20]: 5.36; inhibition [21]: 58%; Activity (Rattus norvegicus [22]): Active; inhibition [23]: 80%; inhibition [24]: 60%; inhibition [25]: 95%
N=C(Nc1ccc2c(c1)N(C1CCNCC1)CC2)c1cccs1 | 4 | 183 | – | – | – | –
CN[C@H]1CC[C@@H](N2CCc3cc(F)c(NC(=N)c4cccs4)cc32)CC1 | 154 | 38 | 3.05 | 5.24 | 3.66 | –
CN[C@H]1CC[C@H](N2CCc3ccc(NC(=N)c4cccs4)cc32)CC1 | – | – | 3.72 | 5.67 | 3.63 | –
NC(=Nc1ccc2c(c1)N(C1CCOCC1)CC2)c1cccs1 | – | – | < 4.00 | 5.49 | 4.07 | –
N=C(Nc1cc2c(cc1F)CCN2C1CCNCC1)c1cccs1 | 26 | 13 | 3.32 | 4.73 | 3.61 | –
NC(=Nc1ccc2c(c1)N(C1CCSCC1)CC2)c1cccs1 | – | – | 5.95 | 5.68 | 4.67 | –
NC(=Nc1ccc2c(c1)N(C1CCNCC1)CC2)c1cccs1 | – | – | 5.62 | 6.27 | 4.00 | –
NC(=Nc1ccc2c(c1)N(CCNCCO)CC2)c1cccs1 | – | – | 5.47 | 7.15 | 5.47 | –
N=C(Nc1ccc2c(c1)N(CCNCCO)CC2)c1cccs1 | 49 | 48 | – | – | – | –
N=C(Nc1ccc2c(c1)N(C1CCNC1)CC2)c1cccs1 (racemic) | 50 | 40 | 5.05 | 6.74 | 5.14 | –
N=C(Nc1ccc2c(c1)N(C1CCCCC1)CC2)c1cccs1 | – | 27 | – | – | – | –
N=C(Nc1ccc2c(c1)N(C1CCSCC1)CC2)c1cccs1 | 0.5 | 10 | – | – | – | –
CN[C@H]1CC[C@H](N2CCc3cc(F)c(NC(=N)c4cccs4)cc32)CC1 | 91 | 41 | 3.28 | 5.24 | 3.64 | –
NC(=Nc1ccc2c(c1)N(C1CCCCC1)CC2)c1cccs1 | – | – | < 4.00 | 5.39 | 3.96 | –
